Results published in ChEMBL document CHEMBL4406881, “Design, synthesis and biological evaluation of benzoylacrylic acid shikonin ester derivatives as irreversible dual inhibitors of tubulin and EGFR” (Bioorg Med Chem, 2019).
Activity calls are given as the source filed them. The calls are words filed in the database; no cut-off is given here.

What was measured:
[1] = system: A549; assay: Induction of apoptosis in human A549 cells assessed as necrotic cells after at 4 uM 24 hrs by Annexin-V/PI staining based flow cytometry analysis (reference value: 1.81%); assay type: functional
Outline: (§1)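 A549 cells seeded overnight at 37 °C, 5% CO2, then exposed to 0, 2, 4, 8 or 12 µM for 24 h (dose series) or 8 µM for 0, 12, 24, 36 h (time series). Harvested, PBS-washed, stained with Annexin V-FITC and PI in binding buffer 15 min at room temperature in the dark, analysed by flow cytometry; three independent experiments.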

[2] = system: A549; assay: Cell cycle arrest in human A549 cells assessed as accumulation at S phase at 4 uM after 24 hrs by RNAse A/ PI staining based flow cytometric analysis (reference value: 17.23%); assay type: functional
Outline: (§2)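 A549 cells at 5.0×10^4 per well were grown 12 h at 37 °C. Treatment was 0, 2, 4 or 8 µM for 24 h, or 8 µM for 0, 12, 24 or 36 h. Cells were fixed in 70% ethanol at −20 °C for at least 12 h, then stained in PBS with 0.1 mg/mL RNase A and 5 µg/mL PI. At least 10,000 events per sample were collected by flow cytometry to give G0/G1, S and G2/M percentages.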

[3] = system: A549; assay: Induction of apoptosis in human A549 cells assessed as high mitochondrial membrane potential at 8 uM after 12 hrs by JC-1 staining-based flow cytometric analysis (reference value: 90.6%); assay type: functional
Outline: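 JC-1 staining of A549 cells treated for 12 h. CCCP-treated wells, 20 min at 37 °C, served as positive control. Collected cells were incubated with JC-1 solution at 37 °C for 30 min, washed, and analysed by flow cytometry for the fraction with high ΔΨm and for PI-positive cells. Results are mean ± S.E.M. of three replicates.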

[4] = system: A549; assay: Induction of apoptosis in human A549 cells assessed as necrotic cells after at 8 uM 24 hrs by Annexin-V/PI staining based flow cytometry analysis (reference value: 2.98%); assay type: functional; outline: as §1
[5] = system: A549; assay: Induction of apoptosis in human A549 cells assessed as late apoptotic cells at 2 uM after 24 hrs by Annexin-V/PI staining based flow cytometry analysis (reference value: 5.69%); assay type: functional
[6] = system: A549; assay: Induction of apoptosis in human A549 cells assessed as early apoptotic cells at 8 uM after 24 hrs by Annexin-V/PI staining based flow cytometry analysis (reference value: 1.15%); assay type: functional
[7] = system: NCI-H1975; assay: Antiproliferative activity against human NCI-H1975 cells assessed as reduction in cell viability after 24 hrs by MTT assay; assay type: functional, cell-based; conditions: NCI-H1975, 24 h
Outline: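 MTT colorimetric assay. Cells in log phase in medium with 10% FBS were seeded at 10⁴ cells/well and left overnight at 37 °C, 5% CO₂ to reattach. Compounds were added at 0.1, 1, 10 and 100 μM in 10% FBS for 24 h. IC50 reported as mean ± SD of three independent experiments.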

[8] = Toxicity in ip dosed Balb/c mouse xenografted with human A549 cells assessed as effect on body weight at 2 to 4 mg/kg, ip administered once every two days for 32 days and measured for every 2 days; assay type: organism-based; conditions: in vivo
Outline: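 Female BALB/c nude mice (5-6 weeks) received 6×10^6 A549 cells s.c. in the flank. After two weeks (tumours ~90 mm³) they were split into 5 groups (n = 8). Dosing was 2 or 4 mg/kg, dissolved in DMSO, i.p. once every two days for 16 doses; DMSO vehicle served as control. Body weight and tumour volume (L×S²/2) were recorded every two days; mice were killed at day 32.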

[9] = target: Epidermal growth factor receptor (Homo sapiens, UniProt P00533); assay: Inhibition of EGFR signalling in human A549 cells assessed as reduction in AKT phosphorylation after 24 hrs by Western blot analysis; assay type: cell-based
Outline: (§3)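 A549 cells in 6-well plates were lysed in RIPA buffer with protease inhibitors on ice for 30 min and cleared at 4 °C. Protein was quantified by BCA, run on SDS-PAGE and transferred to PVDF. Membranes were blocked with milk, probed with primary antibody (1:1000) overnight at 4 °C, then secondary antibody (1:3000-1:5000) 1 h at RT. Detection by ECL; band densitometry normalised to GAPDH (β-actin also used). Three independent experiments.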

[10] = system: A549; assay: Cell cycle arrest in human A549 cells assessed as accumulation at G1 phase at 8 uM after 24 hrs by RNAse A/ PI staining based flow cytometric analysis (reference value: 67.69%); assay type: functional; outline: as §2
[11] = system: A549; assay: Induction of apoptosis in human A549 cells incubated for 24 hrs by Annexin-V/PI staining based flow cytometry analysis; assay type: functional, cell-based; outline: as §1
[12] = system: A549; assay: Induction of apoptosis in human A549 cells assessed as early apoptotic cells at 8 uM after 24 hrs by Annexin-V/PI staining based flow cytometry analysis (reference value: 2.02%); assay type: functional
[13] = target: Tubulin (Homo sapiens) (UniProt P68371+Q9H4B7+P0DPH7+P68366+Q13509+Q71U36+P04350+Q3ZCM7+P07437+P68363+Q9BQE3+Q6PEY2+Q13885+Q9BVA1+Q9BUF5); assay: Inhibition of microtubule polymerization in human A549 cells assessed as polymerized tubulin expression at 8 uM after 24 hrs by immuno blot analysis (reference value: 0.85); assay type: cell-based
Outline: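 Cells were lysed in hypotonic buffer 5 min at 37 °C and centrifuged 10000 rpm, 10 min, 25 °C. Soluble (supernatant) and polymerised (pellet) tubulin fractions were resolved by SDS-PAGE in equal amounts and immunoblotted for β-tubulin.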

[14] = system: A549; assay: Antiproliferative activity against human A549 cells assessed as reduction in cell viability after 24 hrs by MTT assay; assay type: functional, cell-based; conditions: A549, 24 h
[15] = system: A549; assay: Antitumour activity in ip dosed Balb/c mouse xenografted with human A549 cells assessed as increase in mouse survival at 2 to 4 mg/kg, ip administered once every two days for 32 days; assay type: functional, organism-based
[16] = system: A549; assay: Cell cycle arrest in human A549 cells assessed as accumulation at S phase at 2 uM after 24 hrs by RNAse A/ PI staining based flow cytometric analysis (reference value: 17.23%); assay type: functional; outline: as §2
[17] = system: A549; assay: Induction of apoptosis in human A549 cells assessed as late apoptotic cells at 8 uM after 36 hrs by Annexin-V/PI staining based flow cytometry analysis (reference value: 6.55%); assay type: functional; outline: as §1
[18] = system: A549; assay: Cell cycle arrest in human A549 cells assessed as accumulation at G2/M phase at 2 uM after 24 hrs by RNAse A/ PI staining based flow cytometric analysis (reference value: 9.47%); assay type: functional; outline: as §2
[19] = system: A549; assay: Induction of apoptosis in human A549 cells assessed as reduction in caspase-9 expression at 2 to 8 uM after 24 hrs by Western blot analysis; assay type: functional, cell-based; outline: as §3
[20] = system: A549; assay: Induction of apoptosis in human A549 cells assessed as early apoptotic cells at 8 uM after 12 hrs by Annexin-V/PI staining based flow cytometry analysis (reference value: 2.02%); assay type: functional
[21] = system: A549; assay: Induction of apoptosis in human A549 cells assessed as viable cells at 8 uM after 36 hrs by Annexin-V/PI staining based flow cytometry analysis (reference value: 88.4%); assay type: functional; conditions: A549, 36 h, read-out: Activity; outline: as §1
[22] = system: A549; assay: Induction of apoptosis in human A549 cells assessed as necrotic cells after at 8 uM 36 hrs by Annexin-V/PI staining based flow cytometry analysis (reference value: 2.98%); assay type: functional; outline: as §1

Sequence of Epidermal growth factor receptor (P00533 whole entry): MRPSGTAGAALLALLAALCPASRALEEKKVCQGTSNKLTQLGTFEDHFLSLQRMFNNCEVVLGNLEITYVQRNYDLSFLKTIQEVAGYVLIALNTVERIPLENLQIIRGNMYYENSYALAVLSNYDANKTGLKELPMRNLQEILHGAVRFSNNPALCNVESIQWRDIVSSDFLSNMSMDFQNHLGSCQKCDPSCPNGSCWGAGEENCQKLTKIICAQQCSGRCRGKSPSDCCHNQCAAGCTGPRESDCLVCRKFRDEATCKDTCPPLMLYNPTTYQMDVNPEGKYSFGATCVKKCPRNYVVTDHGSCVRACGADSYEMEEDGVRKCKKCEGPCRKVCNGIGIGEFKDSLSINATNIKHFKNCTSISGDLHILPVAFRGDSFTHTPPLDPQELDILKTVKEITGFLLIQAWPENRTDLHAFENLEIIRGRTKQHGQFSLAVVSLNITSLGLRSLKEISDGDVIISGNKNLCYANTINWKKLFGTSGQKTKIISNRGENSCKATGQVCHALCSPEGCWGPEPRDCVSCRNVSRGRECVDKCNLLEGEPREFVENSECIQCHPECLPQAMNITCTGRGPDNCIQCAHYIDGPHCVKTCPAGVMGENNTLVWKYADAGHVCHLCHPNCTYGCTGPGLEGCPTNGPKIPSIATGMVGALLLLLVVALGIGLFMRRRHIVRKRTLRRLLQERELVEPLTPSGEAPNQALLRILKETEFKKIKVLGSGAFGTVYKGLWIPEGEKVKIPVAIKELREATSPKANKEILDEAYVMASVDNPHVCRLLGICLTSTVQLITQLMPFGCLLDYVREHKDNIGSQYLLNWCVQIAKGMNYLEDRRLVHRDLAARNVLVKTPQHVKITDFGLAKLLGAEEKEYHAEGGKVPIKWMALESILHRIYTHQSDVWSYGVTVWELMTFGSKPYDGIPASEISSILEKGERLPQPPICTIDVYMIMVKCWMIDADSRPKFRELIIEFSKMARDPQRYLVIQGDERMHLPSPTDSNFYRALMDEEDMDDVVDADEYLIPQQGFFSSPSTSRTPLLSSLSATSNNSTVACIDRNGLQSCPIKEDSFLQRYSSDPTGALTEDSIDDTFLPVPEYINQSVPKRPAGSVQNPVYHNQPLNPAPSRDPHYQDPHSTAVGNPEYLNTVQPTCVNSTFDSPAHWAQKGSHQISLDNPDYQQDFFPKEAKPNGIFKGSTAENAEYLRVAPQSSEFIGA

Question: What does the source list for `CC(C)=CC[C@@H](OC(=O)/C=C\C(=O)c1ccc(F)cc1)C1=CC(=O)c2c(O)ccc(O)c2C1=O`?
Answer: Activity [1]: 0.175%; Activity [2]: 19.8%; Activity [3]: 55.8%; Activity [4]: 3.72%; Activity [5]: 9.45%; Activity [6]: 35.6%; IC50 [7]: 9.43 µM; Activity [8]: Non-Toxic; inhibition [9]: Dose-dependent effect; Activity [10]: 42.59%; Activity [11]: Dose-dependent effect; Activity [12]: 31.7%; fold change (FC) [13]: 0.69; IC50 [14]: 4.37 µM; Activity [15]: Active; Activity [16]: 22.93%; Activity [17]: 41%; Activity [18]: 15.4%; Activity [19]: Active; Activity [20]: 8.92%; viability at 8 µM [21]: 12.2%; Activity [22]: 3%
